Series [1] is filed under the species Gallus gallus. Put plainly: Effect on reduced chicken lysozyme folding activity assessed as maximal activity at 15 mM at pH 6. Also noted: scale not given: the % may be the effect or the level left. Put shortly: (§1)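 Denatured reduced lysozyme (DTE-reduced in 6 M GdnHCl, desalted) diluted 100-fold to 7 µM (0.1 mg/mL) into deoxygenated 0.1 M Bis–Tris pH 6.0, 1 mM EDTA, 0.5 M GdnHCl, 0.2 mM GSSG plus aromatic thiol, 25 °C. Aliquots assayed over time by lysis of M. lysodeikticus (450 nm light scattering, 2 min slope). Curves fit to y=A(1−e^−kt), A = maximal %activity; at least four assays on separate days, standard deviation.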

Series [2] in a line: Dissociation constant, pKa of the compound. It is filed as physicochemical.
The species named for series [3] is Gallus gallus. Put plainly: Effect on reduced chicken lysozyme folding activity assessed as maximal activity at 20 mM at pH 7. Also noted: scale not given: the % may be the effect or the level left. Put shortly:
(§2)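 Denatured reduced lysozyme diluted 100-fold to 7 µM into deoxygenated 0.1 M Bis–Tris propane pH 7.0, 1 mM EDTA, 0.5 M GdnHCl, 0.2 mM GSSG plus aromatic thiol, 25 °C. Timed aliquots assayed for lytic activity on M. lysodeikticus (decrease in 450 nm scattering over 2 min). Fit to y=A(1−e^−kt), A = maximal %activity; at least seven independent assays on separate days.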

The species entered for series [4] is Gallus gallus. Put plainly: Effect on reduced chicken lysozyme folding activity assessed as maximal activity at 8 mM at pH 6. Also noted: scale not given: the % may be the effect or the level left. The gist of the method: as §1
For series [5], the species on record is Gallus gallus. In words: Effect on reduced chicken lysozyme folding activity assessed as maximal activity at 8 mM at pH 7. Also noted: scale not given: the % may be the effect or the level left. Put shortly: as §2
The species entered for series [6] is Gallus gallus. In words: Effect on reduced chicken lysozyme folding activity assessed as maximal activity at 20 mM at pH 6. Also noted: scale not given: the % may be the effect or the level left. The gist of the method: as §1
The species named for series [7] is Gallus gallus. In words: Effect on reduced chicken lysozyme folding activity assessed as maximal activity at 15 mM at pH 7. Also noted: scale not given: the % may be the effect or the level left. The gist of the method:
as §2

Data on five compounds can be found in ChEMBL document CHEMBL1141642, “Rate enhancement of the oxidative folding of lysozyme by the use of aromatic thiol containing redox buffers” (Bioorg Med Chem, 2008).

Structures are written as SMILES.

For the compound `O=S(=O)(O)c1ccc(S)cc1`, the Activity came out at 50% in the series filed under Gallus gallus [1] and 62% in the series listed under Gallus gallus [3]. In addition, in series [2], the pKa (as a rule, the negative logarithm of the acid dissociation constant) was 5.7.

For `O=C(O)Cc1ccc(S)cc1`, the Activity in the series listed under Gallus gallus [4] was found to be 16%; in the series listed under Gallus gallus [5] it was 45%.

On to `O=C(O)c1ccc(S)cc1`, for which the Activity in the series filed under Gallus gallus [4] was found to be 60%; in the series filed under Gallus gallus [5] it was 70%. In addition, in series [2], the pKa came out at 5.95.

Turning to `C[N+](C)(C)Cc1ccc(S)cc1`, the results for the Activity in the series listed under Gallus gallus [6] and in the series listed under Gallus gallus [3] were 85% and 72%, respectively. In series [2], this compound gave a pKa of 5.5.

As to `O=P(O)(O)Cc1ccc(S)cc1`, the Activity in the series listed under Gallus gallus [4] and in the series listed under Gallus gallus [7] was 67% in each case. In series [2], this compound had a pKa of 6.6.
